In ChEMBL document CHEMBL1275292, “Design and synthesis of bioactive adamantanaminoalcohols and adamantanamines” (Eur J Med Chem, 2010):
The source made the active and inactive calls. No cut-off for these calls is given here.

Columns and labels:
[1] = Selectivity index, ratio of MCC for MDCK cells to EC50 for Influenza A virus (A/Hong Kong/7/1987(H3N2)); type: toxicity, cell-based; settings: dog, read-out: Selectivity Index
[2] = system: Trypanosoma brucei; experiment: Antiparasitic activity against Trypanosoma brucei 427 bloodstream forms assessed as inhibition of parasite growth after 48 hrs; type: functional, organism-based
Method in brief: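 Bloodstream-form T. brucei strain 427 were grown at 37 °C and pH 7.4 in modified Iscove's medium, in 4 ml cultures for 48 h across a drug range of 0.1 to 25. Cell densities were counted by hemocytometer and growth was expressed as % of untreated controls. IC50 and IC90 were derived from these counts, as mean ± SD of three experiments.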

[3] = Cytotoxicity against MDCK cells by MTS assay; type: cell-based, Canis lupus familiaris; settings: dog
[4] = system: Trypanosoma brucei; experiment: Antiparasitic activity against Trypanosoma brucei 427 bloodstream forms assessed as inhibition of parasite growth at 5 ug/mL after 48 hrs; type: functional; settings: Trypanosoma brucei, 427, 48 h; read-out: GI
[5] = system: H3N2 subtype; experiment: Antiviral activity against Influenza A virus (A/Hong Kong/7/1987(H3N2)) infected in MDCK cells assessed as inhibition of virus-induced cytopathogenicity by MTS assay; type: functional, organism-based
Method in brief: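 MDCK cells infected with influenza A/HK/7/87 (H3N2), whose M2 carries serine at position 31. Virus-induced cytopathic effect was read after multiple replication cycles at 72 h post infection by microscopic scoring and by a colorimetric formazan MTS cell-viability assay. EC50 is the concentration giving 50% inhibition of CPE by MTS. Compounds were tested as hydrochlorides, aminoalcohols as free bases. Values are mean ± SD with the number of independent determinations.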

[6] = system: H3N2 subtype; experiment: Antiviral activity against Influenza A virus (A/Hong Kong/7/1987(H3N2)) infected in MDCK cells assessed as inhibition of virus-induced cytopathogenicity at 500 uM by MTS assay; type: functional, organism-based
[7] = Trypanosoma brucei, 427, 48 h, read-out: IC50

SMILES	selectivity ratio [1]	IC50 [2]	MCC [3] [µM]	inhibition of growth at 5 µg/mL [4] [%]	EC50 [5] [µM]	IC90 ([2]; Trypanosoma brucei, 427, 48 h) [µM]	IC50 [2, 7] [µM]	inhibition [6]
NCCC1(O)C2CC3CC(C2)CC1C3 (centres undefined)	3	Not Active	17	30	6.24	–	–	–
NCCC1(O)CC2CC3CC(C2)C1C3 (centres undefined)	67	Not Active	512	30	7.68	–	–	–
NC12CC3CC(CC(C3)C1)C2 [AMANTADINE]	> 51	–	> 100	–	2	–	–	–
CNC(CN)C12CC3CC(CC(C3)C1)C2 (centres undefined)	–	–	404	–	–	7.8	5.2	inactive
NCC1(O)C2CC3CC(C2)CC1C3 (centres undefined)	–	Not Active	–	30	–	–	–	inactive
OC1(C2CCCCN2)C2CC3CC(C2)CC1C3 (centres undefined)	–	Not Active	208	30	–	–	–	inactive
CN(C)CCCC12CC3CC(CC(C3)C1N)C2 (centres undefined)	–	Not Active	> 200	30	–	–	–	inactive
NC(=O)c1ncn([C@@H]2O[C@H](CO)[C@@H](O)[C@H]2O)n1 [RIBAVIRIN]	–	–	–	–	8.7	–	–	–
NC1C2CC3CC(C2)CC1(c1ccccc1)C3 (centres undefined)	–	–	218	–	–	> 20	11.1	inactive
CNC1(c2ccccn2)C2CC3CC(C2)CC1C3 (centres undefined)	–	–	264	–	–	> 25	24.6	inactive
CC(N)C12CC3CC(CC(C3)C1)C2 (centres undefined) [RIMANTADINE]	> 276	–	> 100	–	≤ 0.362	14	–	–
NC1CC2CC3CC(C2)C1C3 (centres undefined)	69	Not Active	107	30	1.5	–	–	–
CN(C)CCCC12CC3CC(CC(C3)C1O)C2 (centres undefined)	–	–	> 250	–	–	1.8	0.84	inactive
NCC1(CO)C2CC3CC(C2)CC1C3 (centres undefined)	256	Not Active	87	30	0.34	–	–	–
CN(C)CCC[C@]1(O)CC2CC3CC(C2)C1C3 (some centres undefined)	–	–	> 250	–	–	1.7	0.84	inactive
NCCC12CC3CC(CC(C3)C1O)C2 (centres undefined)	60	Not Active	512	30	8.6	–	–	–
NC1(CO)C2CC3CC(C2)CC1C3 (centres undefined)	> 314	–	> 459	–	1.46	18.2	9.4	–
